Experimental data collected from several papers.
Each line is one published result; the experiments were not run side by side.

| Structure (SMILES) | assay | test system | conditions | measurement | result |
| --- | --- | --- | --- | --- | --- |
| CC(C)CC(=O)OC[C@H]1O[C@@](C#N)(c2ccc3c(N)ncnn23)[C@H](O)[C@@H]1O | metabolic stability | dog, hepatocytes | 5 µM | hepatocyte CLint | > 318 µL/min/10⁶ cells |
| CC(C)=CCC[C@](C)(O[C@@H]1O[C@H](CO)[C@@H](O)[C@H](O)[C@H]1O)[C@H]1CC[C@]2(C)[C@@H]1[C@H](O)C[C@@H]1[C@@]3(C)CC[C@H](O)C(C)(C)[C@@H]3CC[C@]12C | – | mouse, plasma | oral, 10 mg/kg | half-life | 14 h |
| CN(C)C1(CNC(=O)c2ccc3c(c2)CCN3C(=O)c2ccccc2)CCOCC1 | – | male C57BL/6 mouse, brain | intraperitoneal, 50 mg/kg, 2 h | concentration | 39 ng/g |
| CC(C)[C@]12O[C@H]1[C@@H]1O[C@]13[C@]1(O[C@H]1C[C@H]1C4=C(CC[C@@]13C)C(=O)OC4)[C@@H]2O | – | SCID mouse, plasma | intravenous, 0.6 mg/kg | half-life | 0.16 h |
| COc1cc(C(=O)c2nc(-c3cccc4[nH]ccc34)c[nH]2)cc(OC)c1OC | – | male CD-1 mouse, plasma | intraperitoneal, 15 mg/kg | half-life | 0.95 h |
| Cc1[nH]c(C)c(S(=O)(=O)Nc2ccc(S(F)(F)(F)(F)F)cc2)c1C(=O)N1CCC(F)(F)C1 | – | mouse, plasma | intraperitoneal, 40 mg/kg | half-life | 2.64 h |
| CCOC(=O)c1c(NC(=O)CNC(C)C)sc2c1CCCCC2 | – | male mouse, brain | intraperitoneal, 100 mg/kg, single dose | half-life | 2.06 h |
| Cc1ncsc1-c1ccc([C@H](CC(=O)NCCOCCOCCOCCOCCOCCC(=O)N2CCC(Nc3cc(C(=O)NC[C@H](O)CN4CCc5ccccc5C4)ncn3)CC2)NC(=O)[C@@H]2C[C@@H](O)CN2C(=O)[C@@H](NC(=O)C2(F)CC2)C(C)(C)C)cc1 | – | male Swiss mouse, plasma | intraperitoneal, 50 mg/kg, 8 h, single dose | concentration | > 200 nM |
